Reference: ChEMBL document CHEMBL5674867, “The SUV39H1 inhibitor chaetocin induces differentiation and shows synergistic cytotoxicity with other epigenetic drugs in acute myeloid leukemia cells” (Blood Cancer J, 2015)
The source made the active and inactive calls. The calls are words filed in the database; no cut-off is given here.

Key:
U-937 [1] = experiment: Induction of myeloid differentiation in human U-937 cells at 20 nM in combination with 0.5 uM SAHA measured after 12 hrs by Liu's staining method; type: functional, cell-based
Outline: (§1)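 Cells received single epigenetic inhibitors or combinations and were collected by cytospin. After Liu's staining (reagent A 1 min, reagent B 2.5 min), differentiated cells were counted under a light microscope. Mean ± s.e. of three independent experiments.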

HL-60 [2] = experiment: Induction of myeloid differentiation in human HL-60 cells at 20 nM in combination with 0.5 uM SAHA measured after 12 hrs by Liu's staining method; type: functional, cell-based; outline: as §1
KG-1a [3] = experiment: Induction of myeloid differentiation in human KG-1a cells at 20 nM in combination with 0.5 uM SAHA measured after 12 hrs by Liu's staining method; type: functional, cell-based; outline: as §1
KG-1a [4] = experiment: Induction of myeloid differentiation in human KG-1a cells at 0.5 uM measured after 12 hrs by Liu's staining method; type: functional, cell-based
Outline: (§2)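 Cells treated for 12 h, spun onto slides by cytospin, stained with Liu's reagent A for 1 min and then reagent B for 2.5 min. Morphology read by light microscopy. KG-1a was grown in IMDM with 15% FBS; HL-60 and U937 in RPMI with 10% FBS.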

U-937 [5] = experiment: Induction of myeloid differentiation in human U-937 cells at 0.5 uM measured after 12 hrs by Liu's staining method; type: functional, cell-based; outline: as §2
HL-60 [6] = experiment: Induction of myeloid differentiation in human HL-60 cells at 0.5 uM measured after 12 hrs by Liu's staining method; type: functional, cell-based; outline: as §2
HL-60 [7] = experiment: Induction of myeloid differentiation in human HL-60 cells at 50 nM measured after 12 hrs by Liu's staining method; type: functional, cell-based; outline: as §1
U-937 [8] = experiment: Induction of myeloid differentiation in human U-937 cells at 50 nM measured after 12 hrs by Liu's staining method; type: functional, cell-based; outline: as §1
KG-1a [9] = experiment: Induction of myeloid differentiation in human KG-1a cells at 50 nM measured after 12 hrs by Liu's staining method; type: functional, cell-based; outline: as §1
HL-60 [10] = experiment: Cytotoxicity against human HL-60 cells at 20 nM assessed as decrease in cell viability in combination with 0.5 uM SAHA measured after 24 hrs by MTT assay; type: functional
U-937 [11] = experiment: Cytotoxicity against human U-937 cells at 20 nM assessed as decrease in cell viability in combination with 0.5 uM SAHA measured after 24 hrs by MTT assay; type: functional
KG-1a [12] = experiment: Cytotoxicity against human KG-1a cells at 20 nM assessed as decrease in cell viability in combination with 0.5 uM SAHA measured after 24 hrs by MTT assay; type: functional

In the case of `CN1C(=O)[C@@]23C[C@]4([C@]56C[C@@]78SS[C@@](CO)(C(=O)N7[C@H]5Nc5ccccc56)N(C)C8=O)c5ccccc5N[C@@H]4N2C(=O)[C@]1(CO)SS3.O=C(CCCCCCC(=O)Nc1ccccc1)NO` [listing 1 of 2 here], the Activity (U-937 [1]) is reported as “inactive”, the Activity (HL-60 [2]) is reported as “inactive” and the Activity (KG-1a [3]) is reported as “inactive”.

In the case of `O=C(CCCCCCC(=O)Nc1ccccc1)NO`, the Activity (KG-1a [4]) is reported as “Active”, the Activity (U-937 [5]) is reported as “Active” and the Activity (HL-60 [6]) is reported as “Active”.

With `Cc1sc2c(c1C)C(c1ccc(Cl)cc1)=N[C@@H](CC(=O)OC(C)(C)C)c1nnc(C)n1-2` the Activity (HL-60 [7]) was “Active”, the Activity (U-937 [8]) was “Active” and the Activity (KG-1a [9]) was “Active”.

`CN1C(=O)[C@@]23C[C@]4([C@]56C[C@@]78SS[C@@](CO)(C(=O)N7[C@H]5Nc5ccccc56)N(C)C8=O)c5ccccc5N[C@@H]4N2C(=O)[C@]1(CO)SS3.O=C(CCCCCCC(=O)Nc1ccccc1)NO` [listing 2 of 2 here] gave an Activity (HL-60 [10]) of 40%, an Activity (U-937 [11]) of 20% and an Activity (KG-1a [12]) of 40%.
